Data reported in article PMC3262149 (Angewandte Chemie (International Ed. in English), 2011).
Square brackets hold non-standard residues; d marks the D form. Side chains are listed from the residue outwards. Peptide text beside a SMILES is read from it. * marks the point of attachment. X1 = O=C(CCS[C@@H]1O[C@H](CO)[C@H](O)[C@H](O)[C@H]1O)*; βGal = OC[C@H]1O[C@@H](*)[C@H](O)[C@@H](O)[C@H]1O; Mpa = O=C(O)CCS

How the values were obtained:
[1] = molecular target: T1, P. aeruginosa lectin LecA (Pseudomonas aeruginosa, UniProt Q05097); experiment: Hemagglutination inhibition assay; format: biochemical; conditions: relative to D-galactose
T1 sequence (Q05097 1-122): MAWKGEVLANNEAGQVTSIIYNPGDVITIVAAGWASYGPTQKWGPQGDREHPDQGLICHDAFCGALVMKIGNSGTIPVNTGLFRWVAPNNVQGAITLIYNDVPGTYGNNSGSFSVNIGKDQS
Summary of the method: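 Twofold serial dilutions of test compound were preincubated with LecA for 30 min at 4 °C. Rabbit erythrocytes (5 % solution in PBS) were then added and incubated 1 h at RT. MIC was taken as the highest dilution giving complete inhibition of hemagglutination.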

[2] = molecular target: T1, P. aeruginosa lectin LecA; experiment: Isothermal titration calorimetry; format: binding; conditions: for n′ (stoichiometry, number of occupied lectin galactose binding sites per dendrimer) / ΔH / −T ΔS / r.p./n = (Kd(D-galactose)/Kd(ligand))/n: ITC; for n′ (stoichiometry, number of occupied lectin galactose binding sites per dendrimer) / ΔH / −T ΔS: 0.1 M Tris base, pH 7.5, 25 mM CaCl2, 25 °C, average of two independent runs; for r.p./n = (Kd(D-galactose)/Kd(ligand))/n: relative to D-galactose, per galactose residue

| Compound | r.p./n, relative potency per galactose residue = (MIC(D-galactose)/MIC(ligand))/n [1] | n′ (stoichiometry, number of occupied lectin galactose binding sites per dendrimer) [2] | ΔH [2] | −T ΔS [2] | r.p./n = (Kd(D-galactose)/Kd(ligand))/n [2] | Kd [2] |
| --- | --- | --- | --- | --- | --- | --- |
| CC(C)S[C@@H]1O[C@H](CO)[C@H](O)[C@H](O)[C@H]1O [IPTG, isopropyl-β-thiogalactoside] | 2.8 | 1.1±0.1 | -8.9 ± 0.5 kcal/mol | 2.8 ± 0.5 kcal/mol | 2.7 | – |
| O=C[C@H](O)[C@@H](O)[C@@H](O)[C@H](O)CO [D-galactose] | – | 1.1±0.1 | -8.4 ± 0.1 kcal/mol | 2.3 ± 0.4 kcal/mol | – | – |
| O=[N+]([O-])c1ccc(O[C@@H]2O[C@H](CO)[C@H](O)[C@H](O)[C@H]2O)cc1 [NPG, p-nitrophenyl-β-galactoside] | 5.7 | 0.9±0 | -10.0 ± 0.1 kcal/mol | 3.4 ± 0.1 kcal/mol | 6.2 | – |
| CC[C@H](C)[C@H](NC(=O)[C@H](CCCCN)NC(=O)[C@H](Cc1ccccc1)NC(=O)[C@H](CCCCNC(=O)[C@H](CC(C)C)NC(=O)[C@@H]1CCCN1C(=O)[C@H](CCCCN)NC(=O)CCS[C@@H]1O[C@H](CO)[C@H](O)[C@H](O)[C@H]1O)NC(=O)[C@H](CC(C)C)NC(=O)[C@@H]1CCCN1C(=O)[C@H](CCCCN)NC(=O)CCS[C@@H]1O[C@H](CO)[C@H](O)[C@H](O)[C@H]1O)C(N)=O [GalBG1] ([Mpa](βGal)KPLK([Leu-Pro-Lys-X1])FKI-NH2) | 2.5 | 2.5±0.3 | -8.3 ± 0.4 kcal/mol | 0.7 ± 0.4 kcal/mol | 20.5 | 2.1 ± 1 µM |
